Reference: ChEMBL document CHEMBL2086265, “Design of inhibitors of Helicobacter pylori glutamate racemase as selective antibacterial agents: incorporation of imidazoles onto a core pyrazolopyrimidinedione scaffold to improve bioavailabilty” (Bioorg Med Chem Lett, 2012)
Values after ≈ are worked out from the molar mass of the structure shown.

Legend:
[1] = Intrinsic clearance in mouse liver microsomes at 2 uM assessed per mg of protein; format: ADME, Microsome; conditions: read-out: CLH
Helicobacter pylori [2] = assay: Antibacterial activity against wild type Helicobacter pylori 055; format: functional
[3] = Intrinsic clearance in human liver microsomes at 2 uM assessed per mg of protein; format: ADME, Microsome; conditions: read-out: CLH
Glutamate racemase = target: T1, Glutamate racemase (Helicobacter pylori J99, UniProt Q9ZLT0); assay: Inhibition of Helicobacter pylori J99 glutamate racemase
T1 sequence (Q9ZLT0 whole entry): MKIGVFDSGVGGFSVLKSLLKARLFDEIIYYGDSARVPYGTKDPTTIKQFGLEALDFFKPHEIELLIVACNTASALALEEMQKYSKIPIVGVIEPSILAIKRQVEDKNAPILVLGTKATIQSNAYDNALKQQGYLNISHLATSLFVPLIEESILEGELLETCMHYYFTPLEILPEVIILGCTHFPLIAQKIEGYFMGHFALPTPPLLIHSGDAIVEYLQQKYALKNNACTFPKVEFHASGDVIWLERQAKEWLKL
Outline: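 The racemase was expressed from the murI gene of H. pylori J99 chromosomal DNA. IC50 was taken as the mean of duplicate determinations, using a method cited from earlier work.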

Helicobacter pylori [4] = assay: Antibacterial activity against AcrAB-TolC efflux pump-dificient Helicobacter pylori; format: functional
Helicobacter pylori [5] = assay: Ratio of MIC for wild type Helicobacter pylori 055 to MIC for AcrAB-TolC efflux pump-dificient Helicobacter pylori

| SMILES | microsomal CLint at 2 µM [1] [µL/min/mg] | MIC (Helicobacter pylori [2]) [µg/mL] | microsomal CLint at 2 µM [3] [µL/min/mg] | IC50 (Glutamate racemase) [nM] | MIC (Helicobacter pylori [4]) [µg/mL] | Ratio (Helicobacter pylori [5]) |
| --- | --- | --- | --- | --- | --- | --- |
| CC(=O)c1cc(-c2c3c(=O)n(C)c(=O)n(CC4CC4)c3nn2Cc2ccnc3ccc(Cl)cc23)n(C)c1 | 53 | 3 (≈ 5.8 µM) | 19 | 39 |  |  |
| Cn1cc(C#N)nc1-c1c2c(=O)n(C)c(=O)n(CC3CC3)c2nn1Cc1ccnc2ccc(Cl)cc12 | 87 | 4 (≈ 7.98 µM) | < 14 | 87 | 2 (≈ 3.99 µM) |  |
| Cc1cc(C#N)oc1-c1c2c(=O)n(C)c(=O)n(CC3CC3)c2nn1Cc1ccnc2ccc(Cl)cc12 | > 100 | 1 (≈ 2 µM) | 59 | 60 | 0.25 (≈ 0.499 µM) |  |
| CC(C)Cn1c(=O)n(C)c(=O)c2c(-c3cc(C#N)cn3C)n(Cc3ccnc4ccc(Cl)cc34)nc21 | > 100 | 4 (≈ 7.97 µM) | 94 | 86 |  |  |
| CC(C)Cn1c(=O)n(C)c(=O)c2c(-c3cncn3C)n(Cc3ccnc4ccc(Cl)cc34)nc21 | > 100 | 4 (≈ 8.37 µM) | 17 | 170 |  |  |
| Cc1oc(C#N)cc1-c1c2c(=O)n(C)c(=O)n(CC3CC3)c2nn1Cc1ccnc2ccc(Cl)cc12 | 63 | 2 (≈ 3.99 µM) | 38 | 220 | 2 (≈ 3.99 µM) | <=2 |
| Cc1c[nH]nc1-c1c2c(=O)n(C)c(=O)n(CC3CC3)c2nn1Cc1ccnc2ccc(Cl)cc12 | > 100 | 8 (≈ 16.8 µM) | 20 | 220 |  |  |
| Cn1cnnc1-c1c2c(=O)n(C)c(=O)n(CC3CC3)c2nn1Cc1ccnc2ccc(Cl)cc12 | 64 | 8 (≈ 16.8 µM) | < 14 | 230 |  |  |
| CC(C)Cn1c(=O)n(C)c(=O)c2c(-c3cccn3C)n(Cc3ccnc4ccc(Cl)cc34)nc21 | > 100 | 18 (≈ 37.7 µM) | > 100 | 260 |  |  |
| Cc1sc(N)nc1-c1c2c(=O)n(C)c(=O)n(CC3CC3)c2nn1Cc1ccnc2ccc(Cl)cc12 | > 100 | 8 (≈ 15.7 µM) | 34 | 280 |  |  |
| Cc1nc(N)sc1-c1c2c(=O)n(C)c(=O)n(CC3CC3)c2nn1Cc1ccnc2ccc(Cl)cc12 | 61 | > 32 | < 14 | 740 |  |  |
| Cn1ncnc1-c1c2c(=O)n(C)c(=O)n(CC3CC3)c2nn1Cc1ccnc2ccc(Cl)cc12 | < 14 | 8 (≈ 16.8 µM) | 32 | 810 | 4 (≈ 8.39 µM) |  |
| Cc1nc[nH]c1-c1c2c(=O)n(C)c(=O)n(CC3CC3)c2nn1Cc1ccnc2ccc(Cl)cc12 | > 100 | 32 (≈ 67.2 µM) | 92 | 900 |  |  |
| Cn1cncc1-c1c2c(=O)n(CC#CCO)c(=O)n(CC3CC3)c2nn1Cc1ccnc2ccc(Cl)cc12 | > 100 | 64 (≈ 121 µM) | > 100 | 54 | 16 (≈ 30.2 µM) |  |
| C=CCn1c(=O)c2c(-c3cncn3C)n(Cc3ccnc4ccc(Cl)cc34)nc2n(CC2CC2)c1=O | 49 | 1 (≈ 1.99 µM) | 25 | 56 | 0.8 (≈ 1.59 µM) | <=2 |
| CC#CCn1c(=O)c2c(-c3cncn3C)n(Cc3ccnc4ccc(Cl)cc34)nc2n(CC2CC2)c1=O | 44 | 8 (≈ 15.6 µM) | 47 | 63 | 2 (≈ 3.89 µM) |  |
| Cn1cncc1-c1c2c(=O)n(CC3CC3)c(=O)n(CC3CC3)c2nn1Cc1ccnc2ccc(Cl)cc12 | 44 | 2 (≈ 3.88 µM) | < 14 | 69 | 0.9 (≈ 1.74 µM) | <=2 |
| CCn1c(=O)c2c(-c3cncn3C)n(Cc3ccnc4ccc(Cl)cc34)nc2n(CC2CC2)c1=O | 15 | 4 (≈ 8.16 µM) | < 14 | 72 | 1 (≈ 2.04 µM) |  |
| Cn1cncc1-c1c2c(=O)n(C3CC3)c(=O)n(CC3CC3)c2nn1Cc1ccnc2ccc(Cl)cc12 | 6 | 8 (≈ 15.9 µM) | < 14 | 79 | 2 (≈ 3.98 µM) |  |
| Cn1cncc1-c1c2c(=O)n(CC#CCN3CCOCC3)c(=O)n(CC3CC3)c2nn1Cc1ccnc2ccc(Cl)cc12 | > 100 | 64 (≈ 107 µM) | > 100 | 170 | 16 (≈ 26.7 µM) |  |

| SMILES | microsomal CLint at 2 µM [1] [µL/min/mg] | MIC (Helicobacter pylori [2]) [µg/mL] | microsomal CLint at 2 µM [3] [µL/min/mg] | IC50 (Glutamate racemase) [nM] | MIC (Helicobacter pylori [4]) [µg/mL] | Ratio (Helicobacter pylori [5]) |
| --- | --- | --- | --- | --- | --- | --- |
| CC(C)n1c(=O)c2c(-c3cncn3C)n(Cc3ccnc4ccc(Cl)cc34)nc2n(CC2CC2)c1=O | 51 | 16 (≈ 31.7 µM) | 53 | 220 | 16 (≈ 31.7 µM) | <=2 |
| C#CC(C)n1c(=O)c2c(-c3cncn3C)n(Cc3ccnc4ccc(Cl)cc34)nc2n(CC2CC2)c1=O (configuration not stated) | 65 | 8 (≈ 15.6 µM) | 21 | 460 | 8 (≈ 15.6 µM) | <=2 |
| Cn1cc(C#N)cc1-c1c2c(=O)n(CC#CCn3cncn3)c(=O)n(CC3CC3)c2nn1Cc1ccnc2ccc(Cl)cc12 | > 100 | 8 (≈ 13.2 µM) | > 100 | 13 | 16 (≈ 26.4 µM) |  |
| C#CCn1c(=O)c2c(-c3cc(C#N)cn3C)n(Cc3ccnc4ccc(Cl)cc34)nc2n(CC2CC2)c1=O | 16 | 0.75 (≈ 1.43 µM) | < 14 | 28 | 0.3 (≈ 0.573 µM) | <=2 |
| Cn1cc(C#N)cc1-c1c2c(=O)n(CC#CCN3CCOCC3)c(=O)n(CC3CC3)c2nn1Cc1ccnc2ccc(Cl)cc12 | > 100 | 16 (≈ 25.7 µM) | > 100 | 51 | 4 (≈ 6.42 µM) |  |
| Cn1cc(C#N)cc1-c1c2c(=O)n(CC#N)c(=O)n(CC3CC3)c2nn1Cc1ccnc2ccc(Cl)cc12 | 96 | 8 (≈ 15.2 µM) | < 14 | 55 | 1 (≈ 1.9 µM) |  |
| Cn1cc(C#N)cc1-c1c2c(=O)n(CC#CCO)c(=O)n(CC3CC3)c2nn1Cc1ccnc2ccc(Cl)cc12 | > 100 | 32 (≈ 57.8 µM) | > 100 | 57 | 16 (≈ 28.9 µM) |  |
| CCn1c(=O)c2c(-c3cc(C#N)cn3C)n(Cc3ccnc4ccc(Cl)cc34)nc2n(CC2CC2)c1=O | 17 | 0.75 (≈ 1.46 µM) | 25 | 70 | 0.6 (≈ 1.17 µM) | <=2 |
| C=CCn1c(=O)c2c(-c3cc(C#N)cn3C)n(Cc3ccnc4ccc(Cl)cc34)nc2n(CC2CC2)c1=O | 76 | 1.5 (≈ 2.85 µM) | 33 | 70 | 1 (≈ 1.9 µM) | <=2 |
| CC#CCn1c(=O)c2c(-c3cc(C#N)cn3C)n(Cc3ccnc4ccc(Cl)cc34)nc2n(CC2CC2)c1=O | > 100 | 2 (≈ 3.72 µM) | 99 | 74 | 2 (≈ 3.72 µM) | <=2 |
| Cn1cc(C#N)cc1-c1c2c(=O)n(C3CC3)c(=O)n(CC3CC3)c2nn1Cc1ccnc2ccc(Cl)cc12 | 33 | 2 (≈ 3.8 µM) | 30 | 80 | 0.13 (≈ 0.247 µM) |  |
| Cn1cc(C#N)cc1-c1c2c(=O)n(CCO)c(=O)n(CC3CC3)c2nn1Cc1ccnc2ccc(Cl)cc12 | > 100 | 64 (≈ 121 µM) | > 100 | 88 | 16 (≈ 30.2 µM) |  |
| Cn1cc(C#N)cc1-c1c2c(=O)n(CC#CCn3cccn3)c(=O)n(CC3CC3)c2nn1Cc1ccnc2ccc(Cl)cc12 | > 100 | 8 (≈ 13.2 µM) | > 100 | 120 | 4 (≈ 6.62 µM) |  |
| C#CC(C)n1c(=O)c2c(-c3cc(C#N)cn3C)n(Cc3ccnc4ccc(Cl)cc34)nc2n(CC2CC2)c1=O (configuration not stated) | > 100 | 2 (≈ 3.72 µM) | 91 | 160 | 8 (≈ 14.9 µM) | <=2 |
| Cn1cc(C#N)cc1-c1c2c(=O)n(CC#CCn3ccnc3)c(=O)n(CC3CC3)c2nn1Cc1ccnc2ccc(Cl)cc12 | > 100 | 64 (≈ 106 µM) | 41 | 260 | 4 (≈ 6.62 µM) |  |
| Cn1cc(C#N)cc1-c1c2c(=O)n(CCn3cccn3)c(=O)n(CC3CC3)c2nn1Cc1ccnc2ccc(Cl)cc12 | > 100 | 32 (≈ 55.2 µM) | > 100 | 470 | 32 (≈ 55.2 µM) |  |
| Cn1cc(C#N)cc1-c1c2c(=O)n(CCn3ccnn3)c(=O)n(CC3CC3)c2nn1Cc1ccnc2ccc(Cl)cc12 | > 100 | 16 (≈ 27.5 µM) | > 100 | 670 | 16 (≈ 27.5 µM) |  |
| Cn1cc(C#N)nc1-c1c2c(=O)n(CC3CC3)c(=O)n(CC3CC3)c2nn1Cc1ccnc2ccc(Cl)cc12 |  | 2 (≈ 3.7 µM) |  | 150 | 2 (≈ 3.7 µM) | <=2 |
| Cn1cc(C#N)nc1-c1c2c(=O)n(C3CC3)c(=O)n(CC3CC3)c2nn1Cc1ccnc2ccc(Cl)cc12 | < 14 | 8 (≈ 15.2 µM) | < 14 | 250 | 4 (≈ 7.59 µM) |  |
| CC(C)Cn1c(=O)n(C)c(=O)c2c(-c3cncn3C)n(Cc3cccc4ccccc34)nc21 |  | 4 (≈ 9.04 µM) |  | 120 |  |  |
